According to ChEMBL document CHEMBL4414574, “Structure-Based Discovery and Development of a Series of Potent and Selective Bromodomain and Extra-Terminal Protein Inhibitors” (J Med Chem, 2019):

Columns and labels:
[1] = AUC (0 to t) in ICR mouse plasma at 50 mg/kg, po administered via gavage measured after 0.25 to 24 hrs by UPLC/MS analysis; format: ADME, organism-based; design: time lower 0.25 hr, dose 50 mg/kg, time upper 24 hr, route oral
In short: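 Male ICR mice were dosed orally in 1% DMSO/0.5% HPMC vehicle. Plasma (and brain, where stated) concentrations gave Tmax, Cmax, T1/2, AUC0-t and AUC0-inf.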

[2] = Tmax in ICR mouse at 10 mg/kg, po administered via gavage measured after 0.25 to 24 hrs by UPLC/MS analysis; format: ADME, organism-based; details: in vivo
In short: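 Male ICR mice dosed orally (3, 10 or 100 mg/kg, per line) in 1% DMSO/0.5% HPMC vehicle; plasma drug levels measured.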

[3] = biological target: CYP3A4 (Homo sapiens, UniProt P08684); assay: Reversible inhibition of CYP3A4 in human liver microsomes at 10 uM using midazolam or testosterone as substrate preincubated for 5 mins followed by NADPH addition and measured after 20 mins relative to control; format: ADME; details: probe midazolam or testosterone
In short: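 Human liver microsomes 0.2 mg/mL, 100 mM phosphate pH 7.4, 10 μM test compound, probe cocktail (10 μM midazolam, 100 μM testosterone, 10 μM dextromethorphan, 20 μM diclofenac, 100 μM phenacetin, 100 μM mephenytoin); organic solvent <1%; 5 min preincubation at 37 °C, started with NADPH-generating system, 20 min reaction; metabolite formation expressed relative to PBS control.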

[4] = tested on: MM1.S; assay: Antiproliferative activity against human MM1S cells after 72 hrs by CCK8 or SRB assay; format: functional, cell-based
In short: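 IC50 against MM.1S cell proliferation was taken as the mean of three independent experiments, each run in triplicate, reported with SEM.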

[5] = biological target: Bromodomain-containing protein 2 (Homo sapiens) (UniProt P25440); assay: Binding affinity to human partial length BRD2 bromodomain 2 isoform 1 (E348 to D455 residues) expressed in Escherichia coli BL21 cells assessed as residual binding level at 1 uM measured after 1 hr by quantitative PCR based BROMOscan assay relative to control
In short: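 A BROMOScan competition-binding panel of 32 bromodomains was run at a single 1 μM compound concentration. Results are primary-screen 'Percent Control', where lower values indicate stronger binding.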

[6] = biological target: Bromodomain-containing protein 4 (Homo sapiens, UniProt O60885); assay: Binding affinity to His6-tagged human BRD4 bromodomain 1 expressed in Escherichia coli BL21(DE3) )-codon plus-RIL cells by isothermal titration calorimetric method
In short: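 BRD4 BD1 was His6-tagged and expressed in E. coli BL21(DE3)-codon plus-RIL with IPTG induction overnight at 16 °C. It was purified on Ni-NTA with imidazole step elution and concentrated in HEPES pH 7.5/NaCl/DTT gel filtration buffer. Kd was measured by isothermal titration calorimetry.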

[7] = tested on: MV4-11; assay: Induction of apoptosis in human MV4-11 cells assessed as increase in cleaved caspase-9 level after 24 hrs by Western blot analysis; format: functional, cell-based
In short: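 MV4-11 cells exposed to test agent at the indicated doses for 24 h. Lysates immunoblotted for full-length and cleaved caspase-3, -7, -8 and -9, with GAPDH as the loading reference.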

[8] = Toxicity in Balb/c nude mouse xenografted with human MV4-11 cells assessed as reduction in body weight at 10 to 50 mg/kg, administered once daily; format: organism-based; details: in vivo

Sequence of Bromodomain-containing protein 2 (Homo sapiens) (P25440 whole entry, looked up, the tested form may be a part, canonical isoform): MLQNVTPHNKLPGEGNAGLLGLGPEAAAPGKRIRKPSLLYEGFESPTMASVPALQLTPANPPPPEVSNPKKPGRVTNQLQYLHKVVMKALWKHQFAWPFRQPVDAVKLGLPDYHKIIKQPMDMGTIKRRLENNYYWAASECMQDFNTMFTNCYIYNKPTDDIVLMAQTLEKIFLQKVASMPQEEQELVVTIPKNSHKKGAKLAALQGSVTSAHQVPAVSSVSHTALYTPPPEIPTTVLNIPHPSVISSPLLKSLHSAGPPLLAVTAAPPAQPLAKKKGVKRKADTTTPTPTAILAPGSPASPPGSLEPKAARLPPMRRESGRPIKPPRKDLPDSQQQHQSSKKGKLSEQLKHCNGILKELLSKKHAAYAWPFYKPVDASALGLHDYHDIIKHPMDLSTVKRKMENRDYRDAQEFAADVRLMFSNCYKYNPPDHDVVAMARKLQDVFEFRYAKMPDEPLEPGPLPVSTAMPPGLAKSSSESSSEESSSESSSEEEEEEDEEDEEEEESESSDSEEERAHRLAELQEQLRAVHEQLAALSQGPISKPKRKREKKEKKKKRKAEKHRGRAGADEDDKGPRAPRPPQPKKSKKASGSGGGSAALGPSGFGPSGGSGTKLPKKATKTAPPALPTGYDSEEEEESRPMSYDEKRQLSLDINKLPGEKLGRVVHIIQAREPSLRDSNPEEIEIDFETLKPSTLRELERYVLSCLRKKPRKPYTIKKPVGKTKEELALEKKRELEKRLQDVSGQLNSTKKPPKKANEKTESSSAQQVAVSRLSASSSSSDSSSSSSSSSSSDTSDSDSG
Sequence of CYP3A4 (P08684 whole entry): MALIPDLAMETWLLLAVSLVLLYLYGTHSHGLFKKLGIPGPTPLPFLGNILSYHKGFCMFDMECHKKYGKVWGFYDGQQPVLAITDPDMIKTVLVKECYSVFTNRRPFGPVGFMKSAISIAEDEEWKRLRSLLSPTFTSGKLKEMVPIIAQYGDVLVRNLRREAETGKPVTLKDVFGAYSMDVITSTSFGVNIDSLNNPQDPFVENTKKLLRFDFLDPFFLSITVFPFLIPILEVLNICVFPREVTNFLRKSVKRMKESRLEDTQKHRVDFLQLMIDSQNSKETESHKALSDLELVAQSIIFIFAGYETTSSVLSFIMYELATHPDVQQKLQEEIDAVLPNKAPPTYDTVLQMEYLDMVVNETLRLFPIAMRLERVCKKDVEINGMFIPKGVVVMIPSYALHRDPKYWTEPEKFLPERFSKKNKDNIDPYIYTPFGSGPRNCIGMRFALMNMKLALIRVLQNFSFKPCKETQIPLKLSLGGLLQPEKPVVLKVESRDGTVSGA

Cc1ccc(-n2nc(C(=O)N3C[C@@H](C)N[C@@H](C)C3)nc2-c2ccc3c(c2)N(C2CCCC2)[C@H](C)C(=O)N3C)cc1
AUC(0-t) [1]: 16700 ng·h/mL
Tmax [2]: 1.1 h
inhibition at 20 min, 10 µM [3]: 23 to 28%
IC50 [4]: 2.3 nM
Activity [5]: < 5%
Kd [6]: 15.2 nM
Activity [7]: Dose-dependent effect
Activity [8]: Non-Toxic
